The results in this text go back to ChEMBL document CHEMBL1134622, “Piperazine-based CCR5 antagonists as HIV-1 inhibitors. II. Discovery of 1-[(2,4-dimethyl-3-pyridinyl)carbonyl]-4- methyl-4-[3(S)-methyl-4-[1(S)-[4-(trifluoromethyl)phenyl]ethyl]-1-piperazinyl]- piperidine N1-oxide (Sch-350634), an orally bioavailable, potent CCR5 antagonist” (J Med Chem, 2001).

Series [1] addresses T1, C-C chemokine receptor type 5 (Homo sapiens, UniProt P51681). Put plainly: Binding affinity towards C-C chemokine receptor type 5. In outline:
(§1)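 CCR5 Ki in nM. Standard error 10%; assay-to-assay variability 2-3-fold.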

Series [2] relates to U-87 MG. Nature of the series: Inhibition of the entry of HIV-1 reporter virus (ADA) into U-87 cells. The following applies: Homo sapiens. The format is functional, cell-based, U-87MG ATCC. In outline:
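Single-cycle infectivity assay in U-87 cells with HIV-1 reporter virus (ADA). IC50 is the concentration giving 50% inhibition of viral entry. 95% confidence limit within 1 log; intra-assay variation under 0.5 log.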

Another series relates to Rattus norvegicus. Nature of the series: Pharmacokinetic characterization measured on oral blood levels in rat at 10 mg/kg (0-6 hr). The format is ADME, organism-based. The arrangement: time < 6 hr, dose 10 mg/kg, route oral. To be noted: in vivo. In outline:
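Rats given compound orally at 10 mg/kg. Plasma concentrations followed over 6 h. Blood levels expressed as AUC (0-6 h) of the concentration-time plot, in ng/mL h.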

Series [3] concerns U-87 MG. Put plainly: Inhibition of the entry of HIV-1 reporter virus (JrF1) into U-87 cells. The following applies: Homo sapiens. The format is functional, cell-based, U-87MG ATCC. In outline:
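Entry of HIV-1 reporter virus (JrFl) into U-87 cells. IC50 is the concentration inhibiting entry by 50%. 95% confidence limit within 1 log; intra-assay variation under 0.5 log.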

Series [4] is described as follows: Plasma concentration after 0 hours of intravenous administration in dog. The format is ADME, organism-based, Canis lupus familiaris. To be noted: read-out: Co. In outline:
(§2)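 Beagle dogs and cynomolgus monkeys. IV dose 1 mg/kg. Oral dose 3 mg/kg in dog, 10 mg/kg in monkey. Plasma sampled over 0-24 h. […] Bioavailability is dose-corrected from oral vs iv AUC.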

A short description of series [5]: Maximum plasma concentration after oral administration in dog. The format is ADME, organism-based, Canis lupus familiaris. The arrangement: route oral. In outline: as §2
Series [6] deals with T2, Muscarinic acetylcholine receptor M2 (Homo sapiens, UniProt P08172).
T2 sequence (P08172 whole entry): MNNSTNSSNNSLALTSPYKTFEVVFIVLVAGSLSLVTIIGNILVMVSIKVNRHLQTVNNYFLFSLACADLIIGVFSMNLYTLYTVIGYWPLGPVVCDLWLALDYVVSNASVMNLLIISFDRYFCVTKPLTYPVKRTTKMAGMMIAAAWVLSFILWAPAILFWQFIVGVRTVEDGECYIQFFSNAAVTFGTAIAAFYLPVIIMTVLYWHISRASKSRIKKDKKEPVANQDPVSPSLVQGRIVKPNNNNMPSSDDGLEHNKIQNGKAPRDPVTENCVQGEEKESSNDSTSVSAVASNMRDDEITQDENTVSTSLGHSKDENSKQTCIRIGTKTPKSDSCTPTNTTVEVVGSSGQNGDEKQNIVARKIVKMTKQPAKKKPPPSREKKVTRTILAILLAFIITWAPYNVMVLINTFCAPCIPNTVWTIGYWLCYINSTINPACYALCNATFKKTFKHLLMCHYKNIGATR
Put plainly: Binding affinity against muscarinic acetylcholine receptor M2.

Series [7] in a line: Maximum plasma concentration after oral administration in monkey. The format is ADME, organism-based. Further details: route oral. The following applies: simiiformes. In outline: as §2
Series [8] relates to Cynomolgus monkey. Nature of the series: Area under concentration curve in cynomolgus monkey after iv administration. The format is ADME, organism-based, Macaca fascicularis. The following applies: in vivo. In outline: as §2
Series [9] deals with Canis familiaris. Nature of the series: Area under concentration curve in Beagle dogs after oral administration (0-24 hr). The format is ADME, organism-based, Canis lupus familiaris. The arrangement: time < 24 hr, route oral. To be noted: dog, in vivo. In outline: as §2
Series [10] has as its system Cynomolgus monkey. Put plainly: Area under concentration curve in cynomolgus monkey after oral administration. The format is ADME, organism-based, Macaca fascicularis. The following applies: in vivo. In outline: as §2
Series [11] deals with T1, C-C chemokine receptor type 5. Nature of the series: Binding affinity at C-C chemokine receptor type 5. In outline: as §1
The nature of series [12]: Bioavailability in monkey after oral administration. The following applies: simiiformes, in vivo, read-out: BA. The format is ADME, organism-based. In outline: as §2
The nature of series [13]: Time required for the maximum plasma concentration in rat blood levels at 10 mg/kg. The format is ADME, organism-based. Further details: dose 10 mg/kg.
Series [14] in a line: Plasma concentration after 0 hours of intravenous administration in cunomolgus monkey. The format is ADME, organism-based, Macaca fascicularis. The following applies: cynomolgus monkey. In outline:
as §2

Series [15] can be described thus: Bioavailability in dog after oral administration. The format is ADME, organism-based, Canis lupus familiaris. To be noted: in vivo, read-out: BA. In outline:
as §2

For series [16], the system named is Canis familiaris. Nature of the series: Area under concentration curve in Beagle dogs after iv administration (0-24 hr). The format is ADME, organism-based, Canis lupus familiaris. Further details: time < 24 hr, route intravenous. The following applies: dog, in vivo. In outline:
as §2

Series [17] is described as follows: Half life determined after iv administration to dog. The format is ADME, organism-based, Canis lupus familiaris. The following applies: in vivo. In outline:
as §2

Series [18] can be described thus: Plasma concentration after 6 hours of oral administration in rat. The following applies: read-out: C6h. The format is ADME, organism-based.
Series [19] in a line: Time required for the maximum plasma concentration in rat. The format is ADME, organism-based.
Series [20] in a line: Half life determined after iv administration to monkey. The format is ADME, organism-based. To be noted: simiiformes, in vivo. In outline:
as §2

Series [21] deals with T1, C-C chemokine receptor type 5. Put plainly: Inhibitory activity against C-C chemokine receptor type 5. In outline: as §1

T1 sequence (P51681 whole entry): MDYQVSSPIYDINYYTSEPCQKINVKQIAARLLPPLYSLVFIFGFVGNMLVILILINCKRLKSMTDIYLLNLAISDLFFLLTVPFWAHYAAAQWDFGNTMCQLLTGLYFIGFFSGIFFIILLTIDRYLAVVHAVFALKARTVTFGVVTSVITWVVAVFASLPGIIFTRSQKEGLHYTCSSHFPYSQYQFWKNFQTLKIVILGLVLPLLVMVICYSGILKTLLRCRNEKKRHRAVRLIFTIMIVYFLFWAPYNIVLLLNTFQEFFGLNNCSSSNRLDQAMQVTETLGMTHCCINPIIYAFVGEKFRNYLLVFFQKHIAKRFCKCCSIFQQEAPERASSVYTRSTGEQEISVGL

As to `Cc1cccc(C)c1C(=O)N1CCC(N2CCN(Cc3ccc(I)cc3)CC2)CC1`, in [1], the Ki (commonly the equilibrium dissociation constant of an inhibitor or competing ligand from its target) is 440 nM.

For `Cc1cccc(O)c1C(=O)N1CCC(C)(N2CCN([C@@H](C)c3ccc(C(F)(F)F)cc3)[C@@H](C)C2)CC1`, 3.2 nM corresponded to half-maximal inhibition in the series on U-87 MG [2] (IC50). In [1], this molecule returned a Ki of 5 nM. In the series with Rattus norvegicus, the AUC – broadly, the area under the concentration-time curve, a measure of exposure – stood at 2540 ng·h/mL.

Turning to `Cc1cccc(O)c1C(=O)N1CCC(C)(N2CCN([C@@H](C)c3ccc(S(C)(=O)=O)cc3)[C@@H](C)C2)CC1`, the midpoint of inhibition in the series on U-87 MG [2], the IC50, lay at 4 nM. The affinity in [1], expressed as Ki, was 15 nM. Also, the AUC in the series on Rattus norvegicus came to 384 ng·h/mL.

Molecule `Cc1cccc(C)c1C(=O)N1CCC(N2CCN([C@@H](C)c3ccc(I)cc3)[C@@H](C)C2)CC1` came in with a Ki in series [1] of 20 nM. For the same molecule, half-maximal inhibition with U-87 MG [3] (IC50) required 7 nM.

As for `C[C@H]1CN(C2(C)CCN(C(=O)c3c(N)cccc3Cl)CC2)CCN1[C@@H](C)c1ccc(S(C)(=O)=O)cc1`, the half-inhibitory concentration (IC50) (usually the concentration that gives 50% inhibition) with U-87 MG [2] is 0.8 nM. The molecule also displayed a Ki in series [1] of 5 nM. The AUC with Rattus norvegicus was 447 ng·h/mL.

`Cc1cccc(C)c1C(=O)N1CCC(C)(N2CCN([C@@H](C)c3ccc(S(C)(=O)=O)cc3)[C@@H](C)C2)CC1` registered an IC50 in the series on U-87 MG [2] of 0.5 nM. Moreover, affinity in series [1] was put at a Ki of 3 nM.

The molecule `C[C@H]1CN(C2(C)CCN(C(=O)c3c(N)cccc3Cl)CC2)CCN1[C@@H](C)c1ccc(I)cc1` came in with an IC50 with U-87 MG [2] of 2 nM. In [1], this molecule had a Ki of 12 nM. In addition, the AUC in the series on Rattus norvegicus is 1980 ng·h/mL.

As for `Cc1ccnc(C)c1C(=O)N1CCC(C)(N2CCN([C@@H](C)c3ccc(C(F)(F)F)cc3)[C@@H](C)C2)CC1`, in [4], the concentration at 0 h stood at 346 ng/mL. The figures for the Cmax in series [5] and in series [7] were 226 ng/mL and 281 ng/mL, respectively. Further, the values for the inhibition constant Ki in [6] and in series [11] were 2500 nM and 2.3 nM, respectively. The molecule also returned an IC50 with U-87 MG [2] of 0.5 nM. Moreover, the AUC in the series on Cynomolgus monkey [8] is 996 ng·h/mL; with Canis familiaris [9], 1580 ng·h/mL; in the series on Rattus norvegicus, 3900 ng·h/mL; with Cynomolgus monkey [10] it was 2740 ng·h/mL; in the series with Canis familiaris [16] it was 1610 ng·h/mL. The bioavailability was found to be 27.5% in series [12] and 33% in [15]. Also, the Tmax – broadly, the time from dosing to the highest level – in [13] was found to be 1.5 h. In series [14], the C0 at 0 h was determined as 390 ng/mL.

Molecule `Cc1cccc(C)c1C(=O)N1CCC(C)(N2CCN(Cc3ccc(I)cc3)CC2)CC1` showed an inhibitory constant (Ki) in [1] of 62 nM.

As to `Cc1cccc(C)c1C(=O)N1CCC(C)(N2CCN([C@@H](C)c3ccc(C(F)(F)F)cc3)[C@@H](C)C2)CC1`, inhibition in the series with U-87 MG [2] was half-maximal at 0.4 nM (IC50). Further, the affinity in series [1], expressed as Ki, was 1 nM. The molecule further registered an AUC in the series with Rattus norvegicus of 922 ng·h/mL.

Regarding `Cc1cccc(C)c1C(=O)N1CCC(C)(N2CCN([C@@H](C)c3ccc(I)cc3)[C@@H](C)C2)CC1`, inhibition in the series with U-87 MG [2] was half-maximal at 1 nM (IC50). In series [1], this molecule returned a Ki of 5 nM. Moreover, in the series with Rattus norvegicus, the AUC is 822 ng·h/mL.

Consider `Cc1cccc(C)c1C(=O)N1CCC(N2CCN(Cc3ccc(I)cc3)[C@@H](C)C2)CC1`, for which, in series [1], the inhibition constant Ki is 30 nM.

For `Cc1cc[n+]([O-])c(C)c1C(=O)N1CCC(C)(N2CCN([C@@H](C)c3ccc(C(F)(F)F)cc3)[C@@H](C)C2)CC1`, the Cmax (usually the peak of the concentration-time curve) in [5] was 690 ng/mL; in series [7], 1420 ng/mL. For the same molecule, the inhibition constant (Ki) in [6] is 250 nM; in [11], 7 nM. Further, the values for the half-life in series [17] and in series [20] were 6 h and 4 h, respectively. In addition, the midpoint of inhibition in the series with U-87 MG [2], the IC50, lay at 1 nM. In series [18], the concentration at 6 h amounted to 1300 ng/mL. Further, the AUC with Cynomolgus monkey [8] worked out at 2610 ng·h/mL; with Canis familiaris [9], 6290 ng·h/mL; in the series on Rattus norvegicus, 9240 ng·h/mL; with Cynomolgus monkey [10], 15400 ng·h/mL; in the series with Canis familiaris [16] it was 3240 ng·h/mL. Further, in series [19], the Tmax was found to be 2.5 h. For the same molecule, the bioavailability was determined as 59% in [12] and 65% in series [15].

`Cc1cccc(C)c1C(=O)N1CCC(N2CCN([C@@H](C)c3ccc(Br)cc3)[C@@H](C)C2)CC1` had a Ki in series [1] of 23 nM. Further, the IC50 in series [21] was determined as 6 nM.

In the series on U-87 MG [2], `C[C@H]1CN(C2(C)CCN(C(=O)c3c(N)cccc3Cl)CC2)CCN1[C@@H](C)c1ccc(C(F)(F)F)cc1` gave an IC50 of 1.2 nM. This molecule gave a Ki in [1] of 5 nM. This molecule also displayed an AUC with Rattus norvegicus of 1870 ng·h/mL.

`Cc1cccc(C)c1C(=O)N1CCC(C)(N2CCN(Cc3ccc(I)cc3)[C@@H](C)C2)CC1` gave a Ki in [1] of 8 nM. The IC50 in the series on U-87 MG [3] was 2.7 nM.

Consider `Cc1cccc(C)c1C(=O)N1CCC(N2CCN([C@@H](C)c3ccccc3)[C@@H](C)C2)CC1`, for which the affinity in [1], expressed as Ki, was 275 nM.

The molecule `Cc1cccc(O)c1C(=O)N1CCC(C)(N2CCN([C@@H](C)c3ccc(I)cc3)[C@@H](C)C2)CC1` showed an IC50 in the series with U-87 MG [2] of 1 nM. This molecule returned an inhibitory constant (Ki) in series [1] of 7 nM. For the same molecule, in the series with Rattus norvegicus, the AUC is 2810 ng·h/mL.
